{"source": "paper PMC8176629", "about": "(European journal of medicinal chemistry, 2021)", "key": {"[1]": {"system": "HIV-1NL4–3", "test": "HIV-1/NL4–3 replication inhibition assay in MT-4 lymphocytes", "type": "cell-based", "settings": "for activity compared with 4 (EC50 0.019 μM): HIV-1NL4–3 infected MT-4 cell lines", "method_in_brief": "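MT-4 cells infected with HIV-1 NL4-3 at MOI 0.01 in the presence of test compound. Culture supernatants were harvested on day 4 post-infection, and p24 antigen was measured by capture ELISA. IC50 was taken as the concentration that inhibits NL4-3 replication by 50%.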"}, "[2]": {"system": "NL4–3/V370A", "settings": "most prevalent bevirimat-resistant polymorphism; cited from earlier work"}, "[3]": {"system": "HIV-1NL4–3", "settings": "cited from earlier work"}, "[4]": {"settings": "Human immunodeficiency virus 1, Lymphocyte, read-out: PIC50 (experimental)"}, "[5]": {"settings": "Human immunodeficiency virus 1, MT4, 96 h"}}, "note": "Entries after “also recorded” stand apart in the source; their conditions may differ. Where two headings read alike, the source gives them in different places."}
{"molecule": "C=C(C)[C@@H]1CC[C@]2(C(=O)O)CC[C@]3(C)[C@H](CC[C@@H]4[C@@]5(C)CC[C@H](OC(=O)CC(C)(C)C(=O)O)C(C)(C)[C@@H]5CC[C@]43C)[C@@H]12", "note": "[Compound 3, 3-O-(3′,3′-dimethylsuccinyl)betulinic acid, reference compound]", "values": [{"measurement": "IC50", "setting": "[1]; [4]", "value": 64.6, "unit": "nM"}, {"measurement": "IC50", "setting": "[1]; [5]", "value": "65 ± 1.9", "unit": "nM"}]}
{"molecule": "C=C(C)[C@@H]1CC[C@]2(C(=O)N3CCN(C(=O)/C=C/c4ccc5c(c4)OCO5)CC3)CC[C@]3(C)[C@H](CC[C@@H]4[C@@]5(C)CC[C@H](OC(=O)CC(C)(C)C(=O)O)C(C)(C)[C@@H]5CC[C@]43C)[C@@H]12", "note": "[Compound 4]", "values": [{"measurement": "activity increase compared with 3 against NL4–3/V370A", "setting": "[2]", "value": 51, "unit": "fold"}, {"measurement": "IC50", "setting": "[1]; [4]", "value": 19.1, "unit": "nM"}, {"measurement": "IC50", "setting": "[1]; [5]", "value": "19 ± 5.4", "unit": "nM"}, {"measurement": "activity increase compared with 3 against NL4–3", "setting": "[3]", "value": "three-fold"}]}
{"molecule": "C=C(C)[C@@H]1CC[C@]2(C(=O)N3CCN(C(=O)/C=C/c4ccc(OC)c(OC)c4)CC3)CC[C@]3(C)[C@H](CC[C@@H]4[C@@]5(C)CC[C@H](OC(=O)CC(C)(C)C(=O)O)C(C)(C)[C@@H]5CC[C@]43C)[C@@H]12", "note": "[Compound 9b]", "values": [{"measurement": "IC50", "setting": "[1]; [4]", "value": 28.8, "unit": "nM"}, {"measurement": "IC50", "setting": "[1]; [5]", "value": "29 ± 9.3", "unit": "nM"}]}
{"molecule": "C=C(C)[C@@H]1CC[C@]2(C(=O)N3CCN(C(=O)/C=C/c4ccc(N(C)C)cc4)CC3)CC[C@]3(C)[C@H](CC[C@@H]4[C@@]5(C)CC[C@H](OC(=O)CC(C)(C)C(=O)O)C(C)(C)[C@@H]5CC[C@]43C)[C@@H]12", "note": "[Compound 9i, (E)-4-(28-(4-(3-(4-(dimethylamino)phenyl)acryloyl)piperazine-1-carbonyl)lup-20(29)-en-3β-oxy)-2,2-dimethyl-4-oxobutanoic acid]", "values": [{"measurement": "activity compared with 4 (EC50 0.019 μM)", "setting": "[1]", "value": "improved or comparable activity; also recorded: improved or similar activity"}]}
{"molecule": "C=C(C)[C@@H]1CC[C@]2(C(=O)N3CCN(C(=O)/C=C/c4ccc(OCOC)c(OCOC)c4)CC3)CC[C@]3(C)[C@H](CC[C@@H]4[C@@]5(C)CC[C@H](OC(=O)CC(C)(C)C(=O)O)C(C)(C)[C@@H]5CC[C@]43C)[C@@H]12", "note": "[Compound 9r]", "values": [{"measurement": "IC50", "setting": "[1]; [4]", "value": 50.1, "unit": "nM"}, {"measurement": "IC50", "setting": "[1]; [5]", "value": "50 ± 21", "unit": "nM"}]}
{"molecule": "C=C(C)[C@@H]1CC[C@]2(C(=O)N3CCN(C(=O)/C=C/c4ccc(OCOC)c(OC)c4)CC3)CC[C@]3(C)[C@H](CC[C@@H]4[C@@]5(C)CC[C@H](OC(=O)CC(C)(C)C(=O)O)C(C)(C)[C@@H]5CC[C@]43C)[C@@H]12", "note": "[Compound 9t, (E)-4-(28-(4-(3-(3-methoxy-4-(methoxymethoxy)phenyl)acryloyl)piperazine-1-carbonyl)lup-20(29)-en-3β-oxy)-2,2-dimethyl-4-oxobutanoic acid]", "values": [{"measurement": "activity compared with 4 (EC50 0.019 μM)", "setting": "[1]", "value": "improved or comparable activity; also recorded: improved or similar activity"}]}
{"molecule": "C=C(C)[C@@H]1CC[C@]2(C(=O)N3CCN(C(=O)/C=C/c4ccc(O)c(O)c4)CC3)CC[C@]3(C)[C@H](CC[C@@H]4[C@@]5(C)CC[C@H](OC(=O)CC(C)(C)C(=O)O)C(C)(C)[C@@H]5CC[C@]43C)[C@@H]12", "note": "[Compound 10a]", "values": [{"measurement": "IC50", "setting": "[1]; [4]", "value": 28.2, "unit": "nM"}, {"measurement": "IC50", "setting": "[1]; [5]", "value": "28 ± 9.8", "unit": "nM"}]}
{"molecule": "C=C(C)[C@@H]1CC[C@]2(C(=O)N3CCN(C(=O)/C=C/c4ccc(O)c(OC)c4)CC3)CC[C@]3(C)[C@H](CC[C@@H]4[C@@]5(C)CC[C@H](OC(=O)CC(C)(C)C(=O)O)C(C)(C)[C@@H]5CC[C@]43C)[C@@H]12", "note": "[Compound 10c, (E)-4-(28-(4-(3-(4-hydroxy-3-methoxyphenyl)acryloyl)piperazine-1-carbonyl)lup-20(29)-en-3β-oxy)-2,2-dimethyl-4-oxobutanoic acid]", "values": [{"measurement": "activity compared with 4 (EC50 0.019 μM)", "setting": "[1]", "value": "improved or comparable activity; also recorded: improved or similar activity"}]}
{"molecule": "C=C(C)[C@@H]1CC[C@]2(C(=O)N3CCN(C(=O)CCc4ccc5c(c4)OCO5)CC3)CC[C@]3(C)[C@H](CC[C@@H]4[C@@]5(C)CC[C@H](OC(=O)CC(C)(C)C(=O)O)C(C)(C)[C@@H]5CC[C@]43C)[C@@H]12", "note": "[Compound 13m, 4-(28-(4-(3-(Benzo[d] [1,3]dioxol-5-yl)propanoyl)piperazine-1-carbonyl)lup-20(29)-en-3b-oxy)-2,2-dimethyl-4-oxobutanoic acid]", "values": [{"measurement": "activity compared with 4 (EC50 0.019 μM)", "setting": "[1]", "value": "improved or comparable activity; also recorded: improved or similar activity"}]}
{"molecule": "C=C(C)[C@@H]1CC[C@]2(C(=O)OCCCOC(=O)/C=C/c3ccc(OC)cc3)CC[C@]3(C)[C@H](CC[C@@H]4[C@@]5(C)CC[C@H](OC(=O)CC(C)(C)C(=O)O)C(C)(C)[C@@H]5CC[C@]43C)[C@@H]12", "note": "[Compound 20a]", "values": [{"measurement": "fold less potent than 9e", "setting": "[1]; compared with piperazine-linked 9e", "value": 11, "unit": "fold"}]}
{"molecule": "C=C(C)[C@@H]1CC[C@]2(C(=O)N3CCN(CCCCC(=O)N4CCN(C(=O)/C=C/c5ccc6c(c5)OCO6)CC4)CC3)CC[C@]3(C)[C@H](CC[C@@H]4[C@@]5(C)CC[C@H](OC(=O)CC(C)(C)C(=O)O)C(C)(C)[C@@H]5CC[C@]43C)[C@@H]12", "note": "[Compound 31]", "values": [{"measurement": "IC50", "setting": "[1]; [5]", "value": "12 ± 4.1", "unit": "nM"}]}
{"molecule": "C=C(C)[C@@H]1CC[C@]2(C(=O)N3CCN(CCCCC(=O)N4CCN(c5cc(NCc6ccccc6)ncn5)CC4)CC3)CC[C@]3(C)[C@H](CC[C@@H]4[C@@]5(C)CC[C@H](OC(=O)CC(C)(C)C(=O)O)C(C)(C)[C@@H]5CC[C@]43C)[C@@H]12", "note": "[Compound 32, 4-(28-(4-(5-(4-(6-(Benzylamino)pyrimidin-4-yl)piperazin-1-yl)-5-oxopentyl)piperazine-1-carbonyl)lup-20(29)-en-3β-oxy)-2,2-dimethyl-4-oxobutanoic acid]", "values": [{"measurement": "activity compared with 4 (EC50 0.019 μM)", "setting": "[1]", "value": "improved or comparable activity; also recorded: improved or similar activity"}]}
